Target: Adenylate cyclase type 5 (Homo sapiens, UniProt O95622)
Assay: Inhibitory activity against recombinant human adenylate cyclase 5 expressed in HEK293 cells.
Assay type: cell-based
How it was run: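 Membranes from HEK293 cells expressing human type V AC (1.4 µg/mL protein), stimulated with 25 nM activated recombinant GsR. Buffer: 60 mM HEPES pH 8.0, 0.6 mM EDTA, 0.01% BSA, 1 mM ATP, 2 mM IBMX, 2 mM MgCl₂. Reaction 30 min at 30 °C. cAMP product quantified by flash plate. Inhibition calculated against compound-free controls.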

Adenylate cyclase type 5, sequence (O95622 whole entry): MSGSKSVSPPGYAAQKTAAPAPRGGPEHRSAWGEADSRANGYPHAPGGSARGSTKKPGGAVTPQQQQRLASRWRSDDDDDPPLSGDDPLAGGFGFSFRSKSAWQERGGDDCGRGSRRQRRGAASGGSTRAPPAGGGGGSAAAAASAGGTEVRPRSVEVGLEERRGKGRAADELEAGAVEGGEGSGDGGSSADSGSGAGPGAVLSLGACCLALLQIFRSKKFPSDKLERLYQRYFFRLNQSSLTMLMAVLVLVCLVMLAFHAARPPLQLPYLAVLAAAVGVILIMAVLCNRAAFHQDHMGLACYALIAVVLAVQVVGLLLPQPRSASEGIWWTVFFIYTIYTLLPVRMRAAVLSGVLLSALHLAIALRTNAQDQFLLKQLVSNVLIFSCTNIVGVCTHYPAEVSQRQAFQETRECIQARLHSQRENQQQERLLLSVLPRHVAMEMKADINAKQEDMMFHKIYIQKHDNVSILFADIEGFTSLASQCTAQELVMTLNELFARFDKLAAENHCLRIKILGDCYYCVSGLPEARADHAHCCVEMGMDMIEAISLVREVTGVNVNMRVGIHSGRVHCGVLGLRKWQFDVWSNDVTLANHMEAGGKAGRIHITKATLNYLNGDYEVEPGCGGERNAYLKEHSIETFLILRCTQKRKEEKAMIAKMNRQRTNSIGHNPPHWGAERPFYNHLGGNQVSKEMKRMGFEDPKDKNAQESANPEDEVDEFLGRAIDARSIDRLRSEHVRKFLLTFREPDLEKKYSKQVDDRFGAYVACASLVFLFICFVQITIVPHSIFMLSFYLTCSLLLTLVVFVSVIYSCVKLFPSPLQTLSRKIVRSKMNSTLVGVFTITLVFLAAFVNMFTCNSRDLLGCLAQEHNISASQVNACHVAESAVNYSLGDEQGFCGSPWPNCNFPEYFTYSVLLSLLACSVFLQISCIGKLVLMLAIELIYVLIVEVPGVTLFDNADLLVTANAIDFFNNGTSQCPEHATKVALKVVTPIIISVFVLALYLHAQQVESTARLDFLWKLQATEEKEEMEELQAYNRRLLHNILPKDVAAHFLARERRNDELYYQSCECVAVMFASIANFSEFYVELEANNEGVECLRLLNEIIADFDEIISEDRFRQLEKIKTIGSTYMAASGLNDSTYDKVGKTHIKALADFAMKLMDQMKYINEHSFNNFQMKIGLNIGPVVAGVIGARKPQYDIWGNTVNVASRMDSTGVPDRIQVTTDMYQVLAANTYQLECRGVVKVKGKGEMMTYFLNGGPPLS

Row | Compound | IC50 [µM]
1 | Nc1ncnc2c1ncn2[C@H]1CC[C@H](CC(=O)O)C1 | > 100
2 | Nc1ncnc2c1ncn2[C@H]1CC[C@@H](CC(=O)O)C1 | > 200
3 | Nc1ncnc2c1ncn2[C@@H]1C=C[C@H](CC(=O)O)C1 | 73.2
4 | Nc1ncnc2c1ncn2[C@H]1C=C[C@@H](CC(=O)NO)C1 | 16.3
5 | Nc1ncnc2c1ncn2[C@@H]1C=C[C@@H](CC(=O)O)C1 | > 200
6 | Nc1ncnc2c1ncn2[C@@H]1C=C[C@@H](C(=O)NO)C1 | 100
7 | Nc1ncnc2c1ncn2[C@H]1CC[C@@H](CC(=O)NO)C1 | 25.1
8 | Nc1ncnc2c1ncn2[C@@H]1CC[C@H](CC(=O)NO)C1 | 55
9 | Nc1ncnc2c1ncn2[C@@H]1CC[C@@H](CC(=O)O)C1 | 28.8
10 | Nc1ncnc2c1ncn2[C@H]1C=C[C@@H](CC(=O)O)C1 | > 200
11 | Nc1ncnc2c1ncn2[C@@H]1CC[C@H](C(=O)NO)C1 | > 70
12 | Nc1ncnc2c1ncn2[C@H]1C=C[C@@H](C(=O)NO)C1 | 188
13 | Nc1ncnc2c1ncn2[C@@H]1CC[C@H](CC(=O)O)C1 | > 200
14 | Nc1ncnc2c1ncn2[C@@H]1C=C[C@H](C(=O)NO)C1 | > 200
15 | Nc1ncnc2c1ncn2[C@@H]1CC[C@@H](C(=O)NO)C1 (single isomer, unassigned) | 78

Now those with a lower IC50, led by results:

Row | IC50 [µM] | Compound
16 | 13.6 | Nc1ncnc2c1ncn2[C@H]1C=C[C@H](OCC(=O)NO)C1
17 | 10.8 | Nc1ncnc2c1ncn2[C@H]1CC[C@H](OCC(=O)NO)C1
18 | 9.4 | Nc1ncnc2c1ncn2[C@H]1CC[C@H](CC(=O)NO)C1
19 | 8.2 | Nc1ncnc2c1ncn2[C@H]1C=C[C@H](CC(=O)O)C1
20 | 4.9 | Nc1ncnc2c1ncn2[C@H]1C=C[C@H](C(=O)NO)C1
21 | 4.6 | Nc1ncnc2c1ncn2[C@H]1CC[C@@H](C(=O)NO)C1
22 | 4.3 | Nc1ncnc2c1ncn2[C@@H]1C=C[C@@H](CC(=O)NO)C1
23 | 2.6 | Nc1ncnc2c1ncn2[C@@H]1C=C[C@H](CC(=O)NO)C1
24 | 0.6 | Nc1ncnc2c1ncn2[C@@H]1CC[C@@H](CC(=O)NO)C1
25 | 0.4 | Nc1ncnc2c1ncn2[C@H]1C=C[C@H](CC(=O)NO)C1
26 | 0.2 | Nc1ncnc2c1ncn2[C@H]1CC[C@H](C(=O)NO)C1 (single isomer, unassigned)

From ChEMBL document CHEMBL1144994, “Metal coordination-based inhibitors of adenylyl cyclase: novel potent P-site antagonists” (J Med Chem, 2003)
